Assay results: PMC7616001 (Journal of medicinal chemistry, 2022)

Key:
ER of HeLa cells = assay: ER imaging of ER-RFP-labeled HeLa cells; assay type: cell-based, human
How it was run: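 HeLa cells transduced with a CellLight ER-RFP BacMam 2.0 construct, replated on glass-bottom dishes overnight, then treated with test compound (20 or 40 μM) for 8 h or 24 h. A platinum–ferrocene complex (40 μM) served as positive control. After PBS washes, confocal images were taken in phenol red-free medium (ex 543 nm, em 584–655 nm) at constant exposure.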

[1] = Reversible aquation and anation by 1H NMR; assay type: physicochemical; settings: DMSO/D2O without NaCl, within 10 min
How it was run: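 1H NMR in DMSO/D2O. At 10 min, 666 mM NaCl in D2O added to give 100 mM NaCl in DMSO/D2O (85:15 v/v). Spectra recorded at regular intervals up to 60 min.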

A2780 = assay: 72 h crystal violet; assay type: cell-based, human; settings: read-out: IC50 (CV assay) A2780; 72 h CV assay
How it was run: (§1)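 Seeding and dosing as for MTT: 3 × 10^3 cells/well, overnight, final DMSO ≤0.1%, 72 h exposure. Wells washed with PBS and fixed in 4% paraformaldehyde for 15 min. Crystal violet stained, dried, dissolved in 96% ethanol and A570 read. IC50 derived from dose–response curves.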

HeLa = assay: 72 h crystal violet; assay type: cell-based, human
How it was run: as §1

ROS level in HeLa cells = assay: H2DCF-DA intracellular ROS assay; assay type: cell-based, human; settings: 10 μM, 1-8 h
How it was run: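 HeLa plated at 10 × 10^3 per well, grown overnight, then exposed to 10 μM test compound for 1, 2, 4 or 8 h. Washed with PBS and loaded with 10 μM H2DCF‑DA for 30 min. Washed again, phenol red‑free DMEM added, fluorescence read immediately. Three biological replicates.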

[2] = system: IRE1α, ATF6, p-elF2α, unfolded proteins in HeLa cells; assay: Western blot of polyubiquitinated proteins and ER-stress marker proteins; assay type: cell-based, human; settings: 24 h
How it was run: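 HeLa cells, about 2 × 10^6 at 80–90% confluency, were treated for 24 h with test compound at 10, 20 or 40 μM, with celastrol as positive control. RIPA lysates with protease inhibitors were heated in Laemmli buffer (90 °C, 10 min), resolved on 10/12% SDS-PAGE and transferred to PVDF. Membranes were blocked in 2% milk and probed overnight at 4 °C with primary antibodies (1:1000), then with HRP secondary antibodies.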

ΔΨm of HeLa cells = assay: JC-1 mitochondrial membrane potential assay, flow cytometry; assay type: cell-based, human; settings: 24 h, even at 1/4 × IC50/24h (10 μM)
[3] = Stability in DMSO and aqueous media by 1H NMR; assay type: physicochemical; settings: up to 48 h
How it was run: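 About 2 mM test compound in DMSO-d6 was mixed with 666 mM NaCl in D2O to give 100 mM NaCl final in DMSO/D2O (85/15, v/v). 1H NMR spectra were recorded at regular intervals up to 48 h.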

[4] = system: zebrafish sub-intestinal venous plexus (SIVP) angiogenesis; assay: Zebrafish SIVP angiogenesis model; assay type: in vivo, zebrafish (Danio rerio); settings: 20/30/40 μM from 26 hpf, imaged at 72 hpf
How it was run: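 Test compound stock 5 mM in DMSO, diluted in E3 to final 20, 30 or 40 μM; DMSO vehicle at 10 μL/mL E3. Four 26 hpf Tg(etv2:EGFP) embryos per 1 mL. Raised to 72 hpf at 28 °C for confocal analysis of the sub‑intestinal venous plexus.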

HeLa cells [5] = assay: Intracellular distribution between nucleus and cytoplasm, ICP-MS; assay type: cell-based, human; settings: 10 μM, 24 h exposure
How it was run: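 5 × 10^6 HeLa per 100 mm plate, grown overnight. Exposed 24 h to 10 μM test compound, with 10 μM cisplatin as comparator. PBS‑washed, trypsinised, counted. Nuclear and cytoplasmic fractions isolated with a commercial kit. Protein measured by BCA assay, metal by ICP‑MS. Three experiments of ≥3 replicates.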

[6] = system: HO• radicals in HeLa cells; assay: Flow cytometric quantification of hydroxyl radicals with HPF probe; assay type: cell-based, human; settings: 10 μM, 4 h
How it was run: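 HeLa seeded at 0.75 × 10^6 cells per six‑well plate well, grown overnight, then treated 4 h at 10 μM. Cells trypsinised, washed with ice‑cold PBS and spun at 1200 rpm, 5 min, 4 °C. Probe‑stained cells analysed by flow cytometry, approximately 20,000 cells per sample.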

[7] = Stability in RPMI-1640 cell culture medium by UPLC; assay type: physicochemical
How it was run: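 Test compound incubated in RPMI‑1640 and monitored by UPLC. Run twice, each with three replicates.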

HeLa cells [8] = assay: Annexin-V/PI dual staining flow cytometry; assay type: cell-based, human; settings: 24 h

Question: With `Cc1ccc(C(C)C)cc1.O=C(C=C([O-])C(F)(F)F)[c-]1cccc1.[Cl-].[Fe+2].[Ru+2].c1cc[cH-]c1` [Compound 1, [(η^6-p-cymene)Ru(1,1,1-trifluoro-4-oxo-4-ferrocenyl-but-2-en-2-olate)Cl]] as the compound, how does the “ER dilation and vacuole formation” value (ER of HeLa cells) read?
Answer: The value was “ER dilation and/or vacuole formation were not observed”.

Question: And the fraction aquated [1]?
Answer: Its fraction aquated is ~ 95%.

Question: What about the IC50 (A2780) of the same compound?
Answer: The IC50 was 7.2 ± 0.3 µM.

Question: And the “IC50 from CV assay compared to IC50 from MTT assay” value (HeLa; HeLa and A2780, 72 h)?
Answer: Its value is ~ 3 fold.

Question: What about the IC50 (HeLa; read-out: IC50 (CV assay) HeLa, 72 h CV assay) of the same compound?
Answer: The IC50 was 4.4 ± 1.7 µM.

Question: And the “intracellular ROS level (H2DCF-DA)” value (ROS level in HeLa cells)?
Answer: Its value is “significant increase in ROS”.

Question: What about the “unfolded (polyubiquitinated) proteins” value ([2]; 10-40 μM) of the same compound?
Answer: The value was “dose-dependent upregulation of unfolded proteins”.

Question: And the “IRE1α and ATF6 levels” value [2]?
Answer: The value was “significant upregulation of both IRE1α and ATF6”.

Question: What about the “p-elF2α level (PERK arm)” value [2] of the same compound?
Answer: The value was “did not increase the level of the downstream protein p-elF2α”.

Question: What about the “effect on ΔΨm (JC-1 red/green)” value (ΔΨm of HeLa cells) of the same compound?
Answer: Its value is “dramatic decrease in ΔΨm”.

Question: What about the “stability in DMSO” value [3] of the same compound?
Answer: Its value is “no change was detected in the ^1H NMR spectrum up to 48 h”.

Question: What about the “stability in DMSO-d6/D2O containing 100 mM NaCl” value [3] of the same compound?
Answer: Its value is “no significant spectral changes were observed up to 48 h”.

Question: And the “effect on SIVP angiogenesis (SIVP area, number of compartments)” value [4]?
Answer: Its value is “dose-dependent antiangiogenic effects”.

Question: What about the “metal content in nuclear fraction relative to cytoplasmic fraction” value (HeLa cells [5]) of the same compound?
Answer: Its value is ~ 2.5 times.

Question: And the “level of HO• radicals relative to untreated control” value [6]?
Answer: The value was ~ 7 fold.

Question: And the “intact compound remaining in RPMI-1640 with 10% FBS” value ([7]; after 24 h)?
Answer: Its value is ~45%.

Question: And the “intact compound remaining in RPMI-1640 with 10% FBS” value ([7]; after 72 h)?
Answer: The value was ~7%.

Question: What about the “decomposition in RPMI-1640 with 10% FBS” value ([7]; up to 8 h, 37 °C, UPLC) of the same compound?
Answer: The value was < 20%.

Question: And the “AV^−/PI^+ cells (necrosis)” value (HeLa cells [8]; 10 μM)?
Answer: Its value is 9%.

Question: What about the “AV^−/PI^+ cells (necrosis)” value (HeLa cells [8]; 20 μM) of the same compound?
Answer: The value was 15.4%.
